Converted amounts (≈) assume the structure as drawn.
How the values were obtained:
Streptococcus pneumoniae [1] = experiment: Antibacterial activity against fluoroquinolone, dye-resistant Streptococcus pneumoniae M50 overexpressing patA, patB by standardized agar doubling dilution method in presence of 50 uM sodium orthovanadate efflux pump inhibitor; type: functional
Procedure, shortened: (§1)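 MIC by agar doubling dilution following BSAC guidelines. Strains grown in brain heart infusion broth 24 h at 37°C in 5% CO2. Where an efflux pump inhibitor applies, MIC redetermined with reserpine at 20 μg/ml or sodium orthovanadate at 50 μM. Synergy taken as a fall in MIC of ≥2 dilutions with inhibitor present. Dye resistance defined relative to R6 (both dyes ≥2 dilutions higher).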

Streptococcus pneumoniae [2] = experiment: Antibacterial activity against fluoroquinolone, dye-resistant Streptococcus pneumoniae M45 overexpressing patA, patB by standardized agar doubling dilution method in presence of 20 ug/ml reserpine efflux pump inhibitor; type: functional; procedure, shortened: as §1
Streptococcus pneumoniae [3] = experiment: Antibacterial activity against Streptococcus pneumoniae M301 overexpressing patA, patB and inactivated patA with single mutation by standardized agar doubling dilution method in presence of 20 ug/ml reserpine efflux pump inhibitor; type: functional
Procedure, shortened: (§2)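 MICs determined by BSAC standardized agar doubling dilution. Strains were grown in brain heart infusion broth for 24 h at 37°C in 5% CO2. Inhibitor arms had reserpine at 20 μg/ml or sodium orthovanadate at 50 μM in the agar. Mutants were made by transforming magellan2 insertion amplimers into clinical isolates and selecting on spectinomycin 100 mg/liter, with a no-DNA spontaneous-mutation control.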

Streptococcus pneumoniae [4] = experiment: Antibacterial activity against Streptococcus pneumoniae M301 overexpressing patA, patB and inactivated patA with single mutation by standardized agar doubling dilution method in presence of 50 uM sodium orthovanadate efflux pump inhibitor; type: functional; procedure, shortened: as §2
Streptococcus pneumoniae [5] = experiment: Antibacterial activity against Streptococcus pneumoniae M46B overexpressing patA, patB and inactivated patB with single mutation by standardized agar doubling dilution method in presence of 50 uM sodium orthovanadate efflux pump inhibitor; type: functional
Procedure, shortened: (§3)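 MICs were determined by BSAC agar doubling dilution in the presence of sodium orthovanadate at 50 μM. Cultures were grown in BHI broth for 24 h at 37°C in 5% CO2, with R6 as control. Synergy was defined as an MIC reduction of ≥2 dilutions with the inhibitor present.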

Streptococcus pneumoniae [6] = experiment: Antibacterial activity against Streptococcus pneumoniae M318 overexpressing patA, patB and inactivated patA with single mutation by standardized agar doubling dilution method; type: functional
Procedure, shortened: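 MICs were determined by agar doubling dilution following BSAC guidelines, with no efflux inhibitor. Strains were grown in brain heart infusion broth for 24 h at 37°C in 5% CO2. Species identity was confirmed by Gram stain, optochin sensitivity and capsule test. Control strain R6 was tested alongside.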

Streptococcus pneumoniae [7] = experiment: Antibacterial activity against Streptococcus pneumoniae M309 overexpressing patA, patB and inactivated patB with single mutation by standardized agar doubling dilution method in presence of 50 uM sodium orthovanadate efflux pump inhibitor; type: functional; procedure, shortened: as §2
Streptococcus pneumoniae [8] = experiment: Antibacterial activity against Streptococcus pneumoniae M298 overexpressing patA, patB and inactivated patA with single mutation by standardized agar doubling dilution method in presence of 20 ug/ml reserpine efflux pump inhibitor
Streptococcus pneumoniae [9] = experiment: Antibacterial activity against dye-resistant Streptococcus pneumoniae by standardized agar doubling dilution method in presence of 20 ug/ml reserpine efflux pump inhibitor; type: functional; procedure, shortened: as §1
Streptococcus pneumoniae [10] = experiment: Antibacterial activity against fluoroquinolone, dye-resistant Streptococcus pneumoniae M42 overexpressing patA, patB by standardized agar doubling dilution method in presence of 50 uM sodium orthovanadate efflux pump inhibitor; type: functional; procedure, shortened: as §1
Streptococcus pneumoniae [11] = experiment: Antibacterial activity against Streptococcus pneumoniae M50B overexpressing patA, patB and inactivated patB with single mutation by standardized agar doubling dilution method in presence of 20 ug/ml reserpine efflux pump inhibitor; type: functional
Procedure, shortened: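 MICs were determined by BSAC agar doubling dilution in the presence of reserpine at 20 μg/ml. Strains were grown in BHI broth for 24 h at 37°C in 5% CO2, with R6 as control. Synergy was defined as an MIC drop of ≥2 dilutions with the inhibitor.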

Streptococcus pneumoniae [12] = experiment: Antibacterial activity against fluoroquinolone-resistant Streptococcus pneumoniae M79 FQ-R overexpressing patA, patB by standardized agar doubling dilution method in presence of 50 uM sodium orthovanadate efflux pump inhibitor; type: functional
Procedure, shortened: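 Clinical S. pneumoniae isolates grown in BHI broth 24 h at 37°C in 5% CO2. MICs by agar doubling dilution per BSAC guidelines, alone or with efflux inhibitor reserpine (20 μg/ml) or sodium orthovanadate (50 μM). Synergy defined as ≥2-dilution MIC reduction in presence of inhibitor.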

Streptococcus pneumoniae [13] = experiment: Antibacterial activity against Streptococcus pneumoniae M298 overexpressing patA, patB and inactivated patA with single mutation by standardized agar doubling dilution method in presence of 50 uM sodium orthovanadate efflux pump inhibitor
Streptococcus pneumoniae [14] = experiment: Antibacterial activity against Streptococcus pneumoniae M304 overexpressing patA, patB and inactivated patA with single mutation by standardized agar doubling dilution method in presence of 50 uM sodium orthovanadate efflux pump inhibitor; type: functional; procedure, shortened: as §2
Streptococcus pneumoniae [15] = experiment: Antibacterial activity against Streptococcus pneumoniae M302 overexpressing patA, patB and inactivated patA with single mutation by standardized agar doubling dilution method; type: functional; procedure, shortened: as §2
Streptococcus pneumoniae [16] = experiment: Antibacterial activity against fluoroquinolone-resistant Streptococcus pneumoniae M100 FQ-R overexpressing patA, patB by standardized agar doubling dilution method in presence of 20 ug/ml reserpine efflux pump inhibitor; type: functional
Procedure, shortened: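 MIC by agar doubling dilution per BSAC guidelines; strains pregrown in brain heart infusion broth 24 h, 37°C, 5% CO2. MICs measured alone and with efflux pump inhibitors reserpine (20 μg/ml) or sodium orthovanadate (50 μM); synergy defined as ≥2-dilution MIC reduction in presence of inhibitor.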

Streptococcus pneumoniae [17] = experiment: Antibacterial activity against Streptococcus pneumoniae M309 overexpressing patA, patB and inactivated patB with single mutation by standardized agar doubling dilution method in presence of 20 ug/ml reserpine efflux pump inhibitor; type: functional; procedure, shortened: as §2
Streptococcus pneumoniae [18] = experiment: Antibacterial activity against fluoroquinolone-resistant Streptococcus pneumoniae by standardized agar doubling dilution method in presence of 20 ug/ml reserpine efflux pump inhibitor; type: functional; procedure, shortened: as §1
Streptococcus pneumoniae [19] = experiment: Antibacterial activity against Streptococcus pneumoniae M308 overexpressing patA, patB and inactivated patB with single mutation by standardized agar doubling dilution method in presence of 20 ug/ml reserpine efflux pump inhibitor; type: functional; procedure, shortened: as §2
Streptococcus pneumoniae [20] = experiment: Antibacterial activity against wild-type Streptococcus pneumoniae R6 by standardized agar doubling dilution method in presence of 50 uM sodium orthovanadate efflux pump inhibitor
Streptococcus pneumoniae [21] = experiment: Antibacterial activity against Streptococcus pneumoniae M302 overexpressing patA, patB and inactivated patA with single mutation by standardized agar doubling dilution method in presence of 20 ug/ml reserpine efflux pump inhibitor; type: functional; procedure, shortened: as §2
Streptococcus pneumoniae [22] = experiment: Antibacterial activity against fluoroquinolone, dye-resistant Streptococcus pneumoniae M45 overexpressing patA, patB by standardized agar doubling dilution method in presence of 50 uM sodium orthovanadate efflux pump inhibitor; type: functional; procedure, shortened: as §1
Streptococcus pneumoniae [23] = experiment: Antibacterial activity against Streptococcus pneumoniae M45B overexpressing patA, patB and inactivated patB with single mutation by standardized agar doubling dilution method in presence of 50 uM sodium orthovanadate efflux pump inhibitor; type: functional; procedure, shortened: as §3
Streptococcus pneumoniae [24] = experiment: Antibacterial activity against fluoroquinolone, dye-resistant Streptococcus pneumoniae M296 overexpressing patA, patB by standardized agar doubling dilution method in presence of 50 uM sodium orthovanadate efflux pump inhibitor; type: functional; procedure, shortened: as §1
Streptococcus pneumoniae [25] = experiment: Antibacterial activity against Streptococcus pneumoniae M316 overexpressing patA, patB and inactivated patA with single mutation by standardized agar doubling dilution method in presence of 50 uM sodium orthovanadate efflux pump inhibitor; type: functional; procedure, shortened: as §3

Row | SMILES | MIC (Streptococcus pneumoniae [1]) [µg/mL] | MIC (Streptococcus pneumoniae [2]) [µg/mL] | MIC (Streptococcus pneumoniae [3]) [µg/mL] | MIC (Streptococcus pneumoniae [4]) [µg/mL] | MIC (Streptococcus pneumoniae [5]) [µg/mL] | MIC (Streptococcus pneumoniae [6]) [µg/mL] | MIC (Streptococcus pneumoniae [7]) [µg/mL] | MIC (Streptococcus pneumoniae [8]) [µg/mL] | MIC90 (Streptococcus pneumoniae [9]) [µg/mL] | MIC (Streptococcus pneumoniae [10]) [µg/mL] | MIC (Streptococcus pneumoniae [11]) [µg/mL] | MIC (Streptococcus pneumoniae [12]) [µg/mL] | MIC (Streptococcus pneumoniae [13]) [µg/mL] | MIC (Streptococcus pneumoniae [14]) [µg/mL] | MIC (Streptococcus pneumoniae [15]) [µg/mL] | MIC (Streptococcus pneumoniae [16]) [µg/mL] | MIC (Streptococcus pneumoniae [17]) [µg/mL] | MIC90 (Streptococcus pneumoniae [18]) [µg/mL] | MIC (Streptococcus pneumoniae [19]) [µg/mL] | MIC (Streptococcus pneumoniae [20]) [µg/mL] | further results
1 | O=C(O)c1cn(C2CC2)c2cc(N3CCNCC3)c(F)cc2c1=O [CIPROFLOXACIN] | 32 | 1 | 8 | 8 | 0.12 | 16 (≈ 48.3 µM) | 2 | 8 | 0.5 | 16 | 4 | 16 | 8 | 2 | 4 (≈ 12.1 µM) | 2 | 1 | 4 | 1 | 0.25 | MIC (Streptococcus pneumoniae [21]): 4 µg/mL; MIC (Streptococcus pneumoniae [22]): 1 µg/mL; MIC (Streptococcus pneumoniae [23]): 1 µg/mL; MIC (Streptococcus pneumoniae [24]): 8 µg/mL; MIC (Streptococcus pneumoniae [25]): 8 µg/mL
2 | CC[n+]1c(-c2ccccc2)c2cc(N)ccc2c2ccc(N)cc21.[Br-] [HOMIDIUM BROMIDE] | 1 | 0.5 | 0.5 | 0.25 | 0.5 | 0.5 | 8 | 0.5 | 0.5 | 1 | 0.5 | 0.5 | 0.5 | 0.25 | 0.5 | 0.25 | 0.5 | 0.5 | 0.25 | 0.12 | MIC (Streptococcus pneumoniae [9]): 0.5 µg/mL; MIC (Streptococcus pneumoniae [21]): 0.5 µg/mL; MIC (Streptococcus pneumoniae [22]): 1 µg/mL; MIC (Streptococcus pneumoniae [23]): 0.5 µg/mL; MIC (Streptococcus pneumoniae [24]): 2 µg/mL; MIC (Streptococcus pneumoniae [25]): 0.5 µg/mL
